Shown is part of a subset that was picked to be rich in hits.
GSK3 alpha inh – inhibitors of human GSK-3 alpha kinase; P49840; ADP-Glo luminescence, 60 min; inhibition, % at 10 µM; 320,000 tested, 0.1% active; AID 2650;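 active means more than half of replicates show inhibition above 20%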;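 further: GST-tagged GSK-3 alpha with peptide substrate and 25 µM ATP; 0% = DMSO neutral wells and 100% = GW8510 positive control wells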
DYRK1A inh – blocks rat Dyrk1A kinase activity; Q63470; ADP-Glo luminescence, NFATc1 peptide; inhibition, % at 12.5 µM; 310,000 tested, 0.43% active; in the data active means inhibition above about 50%;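 further: plate controls were vehicle with enzyme for no effect and no enzyme for full effect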
GSK3beta inhib – blocks human GSK3beta kinase activity; AID 2097; activity score (negative = inhibition), % at 10 µM; 300,000 tested, 0.038% active; GST-GSK3beta kinase, ADP-Glo luminescence, 60 min; stronger effect = lower value; P49841;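 active means more than half of replicate wells score below -50%, meaning over 50% inhibition versus plate controls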;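 further: 0% = median DMSO wells and -100% = median GW8510 positive control wells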
Target sequence (P49841 whole entry, looked up): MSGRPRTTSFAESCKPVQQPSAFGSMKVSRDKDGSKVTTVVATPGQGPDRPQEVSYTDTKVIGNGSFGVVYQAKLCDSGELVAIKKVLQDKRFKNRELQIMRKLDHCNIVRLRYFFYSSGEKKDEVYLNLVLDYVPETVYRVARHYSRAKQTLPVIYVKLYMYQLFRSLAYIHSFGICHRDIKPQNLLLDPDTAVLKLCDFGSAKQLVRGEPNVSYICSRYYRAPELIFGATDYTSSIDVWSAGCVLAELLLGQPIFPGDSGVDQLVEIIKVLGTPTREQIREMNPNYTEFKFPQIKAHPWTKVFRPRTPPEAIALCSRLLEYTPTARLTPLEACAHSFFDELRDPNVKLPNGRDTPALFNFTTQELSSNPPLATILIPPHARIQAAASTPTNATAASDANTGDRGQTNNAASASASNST
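test system = GST-tagged human GSK3beta kinase, cell-free | reagent = 25 µM ATP with peptide substrate | dosing = one dose of 10 µM per compound | schedule = 60 min reaction, RT | detection = luminescent ADP-Glo measurement of ADP formed | control set = DMSO neutral wells and GW8510 at 20 µM as positive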
CDK5 inh – blocks human CDK5/p35 kinase activity | Recombinant CDK5/p35, ADP-Glo luminescence, 60 min | inhibition, % at 10 µM | 330,000 tested, 0.01% active | Q00535+Q15078;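 active means highest replicate inhibition of at least 50% and at least 75% of replicates reaching 50%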;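 further: plate controls were DMSO neutral control for no effect and GW8510 at 10 µM for full effect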
STK33 kinase inh – inhibitors of human STK33 kinase | Q9BYT3 | purified STK33, MBP phosphorylation, ADP-Glo luminescence | inhibition, % at 10 µM | 320,000 tested, 0.073% active;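 active means inhibition at or above 25%, using the most active replicate where run in duplicate; inactive means inhibition below 25%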
Dyrk1A artifact – ADP-Glo luciferase interference, Dyrk1A counter-screen; shares compounds with DYRK1A inh; ADP-Glo luciferase artifact assay, no Dyrk1A, luminescence; AC50, µM (series often up to 12 µM), for inactives: top-dose activity change, negative = inhibition; 1,300 tested, under 10 active;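 active means fitted half-maximal dose AC50 no more than ten times the top valid tested dose, with luminescence dropping as dose rises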
The depositor's hits bear a star.

`Cc1ccc2nc(NC(=O)CCCC(=O)O)sc2c1` gave GSK3 alpha inh 1, DYRK1A inh 62*, GSK3beta inhib -3, CDK5 inh 0, STK33 kinase inh -1 and Dyrk1A artifact 9%.
CCOC(=O)C1CCCN(c2c(N3CCC(N4CCCCC4)CC3)c(=O)c2=O)C1 (centres undefined) was read as GSK3 alpha inh -1, DYRK1A inh -2, GSK3beta inhib 11, CDK5 inh -1 and STK33 kinase inh 1.
Screening CCCOc1ccc(/C=N/NC(=O)CN2CCCCC2)cc1 returned GSK3 alpha inh 3, DYRK1A inh 71*, GSK3beta inhib -4, CDK5 inh 0, STK33 kinase inh -2 and Dyrk1A artifact 10%.
`Cc1cccc(CNc2ncnc3ccc(-c4ccc5c(c4)OCO5)cc23)c1` gave GSK3 alpha inh 0, DYRK1A inh 51*, CDK5 inh 1, STK33 kinase inh 0 and Dyrk1A artifact 6%.
For Cn1c(C(=O)N2CCN(c3ncccn3)CC2)cc2c(=O)n(C)c3ccccc3c21 the results were DYRK1A inh 15, GSK3beta inhib -1, CDK5 inh 0 and STK33 kinase inh 0.
CCC(C)NC(=O)CNC(=S)N(Cc1ccc(F)cc1)C1CCCCC1 (centres undefined) was read as GSK3 alpha inh -1, GSK3beta inhib 4, CDK5 inh -1 and STK33 kinase inh -1.
COc1ccc(OC)c(N)c1 was read as GSK3 alpha inh 0, DYRK1A inh 3, GSK3beta inhib 2, CDK5 inh 2 and STK33 kinase inh 0.
Screening O=C(Nc1nc2ccc([N+](=O)[O-])cc2s1)C1CCCO1 (centres undefined) returned GSK3 alpha inh -1, DYRK1A inh 66*, GSK3beta inhib -3, CDK5 inh 0, STK33 kinase inh 5 and Dyrk1A artifact 8%.
Screening O=[N+]([O-])c1ccc(O)c(C=NNc2ccc(S(=O)(=O)O)cc2)c1 returned DYRK1A inh 73*, CDK5 inh 1 and Dyrk1A artifact 9%.
`O=C1CCCC2=C1Sc1ccccc1N2` gave GSK3 alpha inh 26, DYRK1A inh 57*, GSK3beta inhib -23, CDK5 inh -5, STK33 kinase inh 6 and Dyrk1A artifact 8%.
COc1ccc(NC(=O)N(C)C[C@H]2Oc3ccc(NC(=O)CCN4CCOCC4)cc3C(=O)N([C@H](C)CO)C[C@@H]2C)cc1 was read as GSK3 alpha inh -3, DYRK1A inh 56*, CDK5 inh 0, STK33 kinase inh 2 and Dyrk1A artifact 9%.
CCOc1ccc(N(CC(=O)Nc2cc(C)ccc2C)S(=O)(=O)c2c(C)[nH]c(=O)[nH]c2=O)cc1 was read as GSK3 alpha inh -3, DYRK1A inh 1, GSK3beta inhib 7, CDK5 inh -3 and STK33 kinase inh 0.
`O=C(Nc1ccc(COc2ccccc2)cc1)Nc1cccc(C(=O)O)c1` gave GSK3 alpha inh -2, DYRK1A inh 3, GSK3beta inhib 4, CDK5 inh -1 and STK33 kinase inh -1.
`Cc1noc(C)c1COc1ccc(C(=O)N2CCC(C(N)=O)CC2)cc1` gave GSK3 alpha inh -3, CDK5 inh -1 and STK33 kinase inh 0.
Screening CCOc1ccc(-c2cc(CCCC(=O)N3CCN(c4ccc(OC)cc4)CC3)no2)cc1 returned GSK3 alpha inh -1, DYRK1A inh 5, GSK3beta inhib 5, CDK5 inh 2 and STK33 kinase inh -1.
COc1ccccc1/C=C/C(=O)Nc1cccc(C(C)=O)c1 was read as DYRK1A inh 5, GSK3beta inhib 3, CDK5 inh -4 and STK33 kinase inh 4.
For COc1cc(NC(C)=O)c2ncccc2c1[N+](=O)[O-] the results were GSK3 alpha inh -1, DYRK1A inh 16, GSK3beta inhib 0, CDK5 inh -2 and STK33 kinase inh -1.
For COc1ccc(OC)c(Nc2nc(N)c([N+](=O)[O-])c(NC3CCCCC3)n2)c1 the results were GSK3 alpha inh 2, DYRK1A inh 3, GSK3beta inhib 3, CDK5 inh 0 and STK33 kinase inh 0.
`Nc1nc(Nc2ccccc2)sc1C(=O)c1ccccc1` gave GSK3 alpha inh 92*, DYRK1A inh 81*, GSK3beta inhib -71*, CDK5 inh 82*, STK33 kinase inh 12 and Dyrk1A artifact 8%.

Source: PubChem BioAssay (Broad Institute)
